RGS4 inh – RGS4 inhibitors, primary screen, cell-based, HEK293 M3R inducible RGS4, calcium flux; Regulator of G-protein signaling 4 (Homo sapiens), P49798; Fluo-4 calcium flux; active compounds read high; triggered by carbachol at its EC20; B-score at 10 µM; 0.45% of 310,000 active; AID 463165, 2010;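 active = B-score, a plate-corrected calcium signal, over three deviations above library mean, with baseline fluorescence within five deviations of library mean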;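 also: RGS4 expression induced by doxycycline in cells with stable M3 receptor; B-score is computed from the integrated fluorescence ratio over baseline after carbachol; higher B-score means a larger calcium signal and so more RGS4 inhibition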
Target sequence (P49798 whole entry, looked up): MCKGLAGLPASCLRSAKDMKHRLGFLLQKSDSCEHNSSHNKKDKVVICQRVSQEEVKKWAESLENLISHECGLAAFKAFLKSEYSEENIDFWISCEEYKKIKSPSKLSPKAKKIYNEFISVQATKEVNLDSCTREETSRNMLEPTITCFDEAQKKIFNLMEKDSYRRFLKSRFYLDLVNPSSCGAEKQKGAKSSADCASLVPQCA
MrgX1 antagonist – antagonists of human MrgX1 receptor, primary screen, HEK293 cells, Fluo-4 calcium flux. Mas-related G-protein coupled receptor member X1 (Homo sapiens), Q96LB2. BAM8-22 antagonism; active compounds read low. B-score at 10 µM. 1.3% of 310,000 active. AID 588676, 2011;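 active = calcium-response B-score plate-corrected more than 3 library SD below zero, starting fluorescence within 5 deviations, no agonist response on first addition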;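 also: peak minus trough fluorescence over baseline after final BAM8-22 challenge near maximal dose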
Target sequence (Q96LB2 whole entry, looked up): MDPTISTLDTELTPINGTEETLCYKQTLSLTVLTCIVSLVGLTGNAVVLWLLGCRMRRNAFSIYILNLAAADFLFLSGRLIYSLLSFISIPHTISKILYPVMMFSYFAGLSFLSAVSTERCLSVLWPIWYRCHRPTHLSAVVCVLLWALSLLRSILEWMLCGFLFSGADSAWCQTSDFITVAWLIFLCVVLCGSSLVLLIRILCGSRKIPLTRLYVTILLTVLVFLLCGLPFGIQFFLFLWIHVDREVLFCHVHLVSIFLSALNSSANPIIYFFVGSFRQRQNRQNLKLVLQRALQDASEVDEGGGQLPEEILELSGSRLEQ
MrgX1 PAM – positive allosteric modulators of MrgX1, primary screen, HEK293 cells, Fluo-4 calcium flux; B-score at 10 µM; 0.63% of 310,000 active; FDSS; active compounds read high;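 active = plate-corrected calcium response at least 3 library SD above typical, normal starting fluorescence, not activating the receptor alone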;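 also: compound read alongside a low EC10 to EC30 dose of BAM8-22 agonist; peak minus trough fluorescence over baseline measured at the second addition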
MrgX1 agonist – agonists of human MrgX1 receptor, primary screen, HEK293 cells, Fluo-4 calcium flux | Fluo-4 calcium fluorescence, agonist mode; active compounds read high | B-score at 10 µM | 0.44% of 310,000 active;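 active = calcium response B-score plate-corrected fluorescence ratio at least 3 library SD, with starting fluorescence B-score inside 5 SD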
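Material: HEK293 cells stably expressing human MrgX1 receptor | Quantity: 15,000 cells per well | Times: Cells plated overnight, dye loaded 0.5 h 37 °C, 0.5 h room temperature | Measured by: Kinetic Fluo-4 NW fluorescence of intracellular calcium | Control set: Positive and negative controls per plate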
RGS4 pot – RGS4 potentiators or activators, primary screen, cell-based, HEK293 M3R inducible RGS4, calcium flux | AID 463111, 2010 | 0.92% of 310,000 active | carbachol calcium flux Fluo4; active compounds read low | B-score at 10 µM;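 active = B-score of the integrated calcium signal more than 4 SD below the library mean, with starting fluorescence not abnormally high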;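 also: negative B-score means reduced calcium response which marks RGS4 activation or potentiation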
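Material: M3R-expressing HEK293 line, RGS4 induced by doxycycline | Schedule: Overnight RGS4 induction, 30 min dye load 37 °C, 20 min compound RT | Measured by: Fluo4 fluorescence kinetic imaging of calcium | Read-out: Integrated calcium ratio converted to B score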
MrgX1 antag conf – MrgX1 receptor antagonists, duplicate retest, confirmation, HEK293 cells, Fluo-4 calcium flux; shares compounds with MrgX1 antagonist; BAM8-22 calcium flux; active compounds read low; remaining BAM8-22 calcium response % of control (active compounds read low), % at 10 µM; 19% of 2,300 active;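 active = remaining agonist calcium response no higher than 100% minus 3 SD of agonist-only control wells, with starting fluorescence near control levels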;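 also: agonist BAM8-22 given at a near maximal EC90 to ECmax level; peak minus minimum fluorescence divided by baseline after agonist addition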
HEK293 Ca flux – nonspecific calcium signal in parental HEK293, confirmation, counter-screen for MrgX1 antagonist project, parental HEK293 cells, Fluo-4 calcium flux; shares compounds with MrgX1 antagonist; Fluo-4 calcium fluorescence, FDSS; fluorescence ratio F(max-min)/F0 at 10 µM; 2% of 4,000 active; AID 624111, 2012;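 active = duplicate-averaged calcium fluorescence ratio at least three times the standard deviation of buffer wells, a nonspecific response in parental cells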
HEK293 Ca counter – calcium response in parental HEK293 cells, primary screen, counter-screen for MrgX1 allosteric activator project, cell-based, Fluo-4 calcium flux, duplicate. shares compounds with MrgX1 antagonist. Fluo-4 fluorescence ratio; active compounds read high. fluorescence ratio F(max-min)/F0 at 10 µM. 0.4% of 4,000 active. AID 624114, 2012;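 active = calcium fluorescence ratio, averaged over duplicates, at least 3 SD of the buffer-well ratio, meaning a nonspecific response in receptor-free cells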;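 also: untransfected parental HEK293 lacking MrgX1 used as counterscreen for MrgX1 allosteric activators; fluorescence change taken during the second addition on a kinetic imager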
HEK293 Ca cntr2 – calcium response in parental HEK293 cells, primary screen, counter-screen for MrgX1 agonist project, cell-based, Fluo-4 calcium flux, duplicate, agonist mode; shares compounds with MrgX1 antagonist; Fluo-4 calcium fluorescence (FDSS); active compounds read high; fluorescence ratio F(max-min)/F0 at 10 µM; 8.7% of 4,000 active; AID 624115, 2012;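 active = calcium fluorescence ratio at least three times the spread of buffer wells, meaning a non-specific response in parental cells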
Numbers without * were called inactive; i = inactive; . = no result given. An excerpt weighted towards active compounds, which were near 3.5% of everything screened.

SMILES | RGS4 inh | MrgX1 antagonist | MrgX1 PAM | MrgX1 agonist | RGS4 pot | MrgX1 antag conf | HEK293 Ca flux | HEK293 Ca counter | HEK293 Ca cntr2
COc1ccc(S(=O)(=O)N2CCCC(C(=O)N3CCOCC3)C2)cc1OC (stereo not drawn) | i | i | i | i | i | . | . | . | .
O=C(NCCc1cn2ccsc2n1)c1cccs1 | i | -6.3* | i | i | i | i | i | i | i
Cc1cccc(-n2ccnc2SCC(=O)Nc2nnc(C)s2)c1 | i | -7.7* | i | i | i | i | i | i | i
Cc1nn(Cc2ccc(F)cc2)c2sc(C(=O)Nc3nccs3)cc12 | i | -4.7* | i | i | i | i | i | i | i
Cc1cc(C)c(C)c(S(=O)(=O)NCCCN2CCCC2=O)c1C | i | -5.4* | i | i | i | i | i | i | i
CCOc1ccccc1NC(=O)c1cc(Cl)ccc1NC(=O)c1ccco1 | i | -5.2* | i | i | i | i | i | i | i
COc1ccc(C(CC(=O)O)NC(=O)COc2cc(C)ccc2C)cc1OC (stereo not drawn) | i | i | i | i | i | . | . | . | .
Cc1cc(=O)oc2c3c(cc(OCC(=O)N[C@@H](Cc4ccccc4)C(=O)O)c12)OC(C)(C)CC3 | i | i | i | i | i | . | . | . | .
CCOc1cc(CNc2ccc(S(N)(=O)=O)cc2)cc(Cl)c1OC | i | i | i | i | i | . | . | . | .
Nc1cc(=O)[nH]c(SCc2nnnn2-c2ccc(Cl)cc2)n1 | i | -6.9* | i | i | i | i | i | i | i
O=C(Nc1ccc(C(=O)N2CCCCC2)cc1)c1ccccc1Br | i | -5.6* | i | i | i | i | i | i | i
CC(=O)Nc1ccc(NC(=O)Nc2ccc3c(c2)N(C)C(=O)CS3)cc1 | i | i | i | i | i | . | . | . | .
Cc1ccc(CNC(=O)C2CCCN2S(=O)(=O)c2ccc(F)cc2)cc1 (stereo not drawn) | i | i | i | i | i | . | . | . | .
CC(OC(=O)c1ccc(S(=O)(=O)NCc2ccco2)cc1)C(=O)Nc1ccc(Cl)cn1 (stereo not drawn) | i | -6.5* | i | i | i | i | i | i | i
COc1cc(/C=C2\CC/C(=C\c3cc(OC)c(OC)c(OC)c3)C2=O)cc(OC)c1OC | i | i | i | i | i | . | . | . | .
CC(=O)c1ccc(N2C(=O)C3C(C2=O)C(C(=O)c2ccc(Cl)cc2)N2CCCC32)cc1 (stereo not drawn) | i | . | . | . | i | . | . | . | .
C/C(=N/NC(=O)CNC(=O)CCc1ccccc1)c1ccc(Cl)c(Cl)c1 | i | i | i | i | i | . | . | . | .
CC1(C)N=C(SCC(=O)Nc2ccc(Cl)cc2Cl)C(c2ccccc2)=N1 | i | -7* | i | i | i | 80%* | i | i | i
COc1ccccc1NC(=O)CN1CCN(CC(=O)Nc2ccc(S(N)(=O)=O)cc2)CC1 | i | -7.6* | i | i | i | i | i | i | i
COc1cc2nc(N(CCCN(C)C)C(=O)c3ccc(C(=O)c4ccccc4)cc3)sc2cc1OC | i | i | i | i | i | . | . | . | .
CCN(c1ccccc1)c1cc(C)nc2ncnn12 | i | -6.6* | i | i | i | i | i | i | i
Cc1ccc(S(=O)(=O)/N=C2\CN(C)C(=O)N2C)cc1 | i | i | i | i | i | . | . | . | .
Cc1ccc2nc(SCCC#N)nc(C)c2c1 | i | -8.1* | i | i | i | i | i | i | i
O=C(Cn1c(CN2CCCCC2)nc2ccccc2c1=O)Nc1ccccc1 | i | i | i | i | i | . | . | . | .
O=C(NNC(=O)c1cc(-c2cccnc2)nc2ccccc12)Nc1ccc(Cl)cc1 | i | -13* | 6.9* | i | i | i | i | i | i
SMILES | RGS4 inh | MrgX1 antagonist | MrgX1 PAM | MrgX1 agonist | RGS4 pot | MrgX1 antag conf | HEK293 Ca flux | HEK293 Ca counter | HEK293 Ca cntr2
COc1ccc(OCC(=O)Nc2cccc(C(C)=O)c2)cc1 | i | -6.3* | i | i | i | i | i | i | i
CCCCn1c(N)c(N(CC(C)C)C(=O)c2cc3c(s2)CCCCC3)c(=O)[nH]c1=O | i | i | i | i | i | . | . | . | .
CS(=O)(=O)c1ccc(C(=O)OCC(=O)N2CCCc3ccccc32)cc1 | i | -7.3* | i | i | i | 85%* | i | i | i
O=C(CCC1CCCC1)NCCCN1CCOCC1 | i | -6.9* | i | i | i | i | i | i | i
CC(=O)Oc1ccc(-c2cccc(C(=O)NCCO)c2)cc1 | i | i | i | i | i | . | . | . | .
O=C(NC1CCCCC1)N1CCN(c2nc(-c3ccccc3)cs2)CC1 | i | i | i | i | i | . | . | . | .
COc1ccc(Oc2coc3cc(OCC(=O)N4CCCCC4)ccc3c2=O)cc1 | i | i | i | i | i | . | . | . | .
Cc1nc2nc(C)c(CCC(=O)N3CCOCC3)c(C)n2n1 | i | -5.3* | i | i | i | i | i | i | 68*
COc1ccc(C2CC(c3c(-c4ccccc4)c4cc(Cl)ccc4[nH]c3=O)=NN2S(C)(=O)=O)cc1 (stereo not drawn) | i | i | i | i | i | . | . | . | .
COc1ccc(N2C(=S)NC(C)(C)CC2(C)c2ccc(OC(C)=O)cc2OC(C)=O)cc1 (stereo not drawn) | i | -4.6* | i | i | i | i | i | i | i
COc1cccc(-n2nnc3c(=O)n(CC(=O)N4CCC(Cc5ccccc5)CC4)cnc32)c1 | i | -7.5* | i | i | i | i | i | i | i
Cc1cc(-c2ccccc2)[nH]c(=O)c1S(=O)(=O)c1ccc(Cl)cc1 | i | -9* | i | i | i | i | i | i | i
Cc1ccc2c(C(=O)CN3CCN(c4ccccc4)CC3)c(C)[nH]c2c1 | i | -7.3* | i | i | i | i | i | i | i
